Results reported in ChEMBL document CHEMBL1153856, “Synthesis and spectral characterization of a new class of N-(N-methylpiperazinoacetyl)-2,6-diarylpiperidin-4-ones: antimicrobial, analgesic and antipyretic studies” (2009).

Legend:
Assay type in all cases: functional
Rattus norvegicus [1] = assay: Antipyretic activity against brewer's yeast-induced hyperthermia in Wistar rat assessed as change in rectal temperature at 5 mg/kg, po after 60 mins
Outline: (§1)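 Wistar rats of both sexes, 200–250 g, received brewer's yeast in normal saline sc. Rectal temperature was taken with a digital thermometer (precision 0.1 °C). At 18 h, rats whose temperature had risen 0.3–0.5 °C were selected. Test compounds (30 or 60 mg/kg) or indomethacin (5 mg/kg) were given orally in 1% CMC; controls received vehicle only. Temperature was measured at 30, 60, 90, 120 and 150 min, mean ± SEM.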

Rattus norvegicus [2] = assay: Antipyretic activity against brewer's yeast-induced hyperthermia in Wistar rat assessed as change in rectal temperature at 5 mg/kg, po after 90 mins; outline: as §1
Rattus norvegicus [3] = assay: Antipyretic activity against brewer's yeast-induced hyperthermia in Wistar rat assessed as change in rectal temperature at 5 mg/kg, po after 150 mins; outline: as §1
Rattus norvegicus [4] = assay: Antipyretic activity against brewer's yeast-induced hyperthermia in Wistar rat assessed as change in rectal temperature at 5 mg/kg, po after 120 mins; outline: as §1
Rattus norvegicus [5] = assay: Antipyretic activity against brewer's yeast-induced hyperthermia in Wistar rat assessed as change in rectal temperature at 5 mg/kg, po after 30 mins; outline: as §1

SMILES: COc1ccc2c(c1)c(CC(=O)O)c(C)n2C(=O)c1ccc(Cl)cc1 [INDOMETHACIN]
- Activity (Rattus norvegicus [1]): 37.9 °C
- Activity (Rattus norvegicus [2]): 37.8 °C
- Activity (Rattus norvegicus [3]): 37.5 °C
- Activity (Rattus norvegicus [4]): 37.7 °C
- Activity (Rattus norvegicus [5]): 38.1 °C
